In one test the test system is humans. The following applies: hallucinogenic activity, parenteral ref Shulgin and Shulgin 1997; cited from earlier work.
The target of a further test is D5 (Homo sapiens, UniProt P21918). The test is described as follows: Radioligand binding.
The next test has as its target β1 (Homo sapiens, UniProt P08588). The test is described as follows: Radioligand binding.
The target of another test is SERT (Homo sapiens, UniProt P31645). The test is described as follows: Radioligand binding.
SERT, sequence (P31645 whole entry): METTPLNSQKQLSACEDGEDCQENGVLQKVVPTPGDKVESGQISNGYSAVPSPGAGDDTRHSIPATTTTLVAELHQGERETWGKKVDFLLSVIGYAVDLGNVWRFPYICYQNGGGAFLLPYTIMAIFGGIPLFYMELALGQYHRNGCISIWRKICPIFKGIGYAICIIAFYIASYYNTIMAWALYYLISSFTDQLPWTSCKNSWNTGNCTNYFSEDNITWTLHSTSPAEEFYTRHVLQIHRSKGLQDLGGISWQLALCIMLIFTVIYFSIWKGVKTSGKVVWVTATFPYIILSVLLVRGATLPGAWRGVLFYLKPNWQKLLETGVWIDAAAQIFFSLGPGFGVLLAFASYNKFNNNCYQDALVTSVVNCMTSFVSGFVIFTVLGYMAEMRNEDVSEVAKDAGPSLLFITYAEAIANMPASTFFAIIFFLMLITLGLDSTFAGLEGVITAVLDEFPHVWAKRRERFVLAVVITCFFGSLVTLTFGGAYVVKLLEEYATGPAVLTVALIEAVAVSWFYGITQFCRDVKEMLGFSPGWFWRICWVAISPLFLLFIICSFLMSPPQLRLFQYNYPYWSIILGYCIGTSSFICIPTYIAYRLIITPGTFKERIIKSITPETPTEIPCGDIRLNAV
The next test addresses sigma-1 (Homo sapiens, UniProt Q99720). The test is described as follows: Radioligand binding.
For another test, the target named is M5 (Homo sapiens, UniProt P08912). Description: Radioligand binding.
In a further test the target is α1D (Homo sapiens, UniProt P25100). The test is described as follows: Radioligand binding.
α1D, sequence (P25100 whole entry): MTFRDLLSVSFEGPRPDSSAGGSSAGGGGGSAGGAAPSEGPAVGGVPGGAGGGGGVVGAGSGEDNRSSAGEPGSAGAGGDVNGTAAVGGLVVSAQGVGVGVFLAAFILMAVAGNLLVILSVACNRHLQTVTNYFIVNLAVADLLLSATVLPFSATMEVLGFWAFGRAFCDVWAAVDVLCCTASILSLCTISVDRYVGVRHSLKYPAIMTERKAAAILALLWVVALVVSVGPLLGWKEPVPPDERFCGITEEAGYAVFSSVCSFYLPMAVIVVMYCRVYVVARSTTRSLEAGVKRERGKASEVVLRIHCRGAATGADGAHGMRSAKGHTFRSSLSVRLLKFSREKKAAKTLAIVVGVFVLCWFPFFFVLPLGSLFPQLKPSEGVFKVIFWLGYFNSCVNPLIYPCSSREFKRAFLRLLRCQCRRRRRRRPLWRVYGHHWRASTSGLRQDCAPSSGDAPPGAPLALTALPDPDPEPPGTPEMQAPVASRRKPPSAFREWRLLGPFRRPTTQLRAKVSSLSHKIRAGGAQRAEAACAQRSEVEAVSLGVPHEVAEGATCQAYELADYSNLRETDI
The next test concerns the target M2 (Homo sapiens, UniProt P08172). The test is described as follows: Radioligand binding.
A further test addresses KOR (Homo sapiens, UniProt P41145). The test is described as follows: Radioligand binding.
For the next test, the target named is α2C (Homo sapiens, UniProt P18825). The test is described as follows: Radioligand binding.
α2C, sequence (P18825 whole entry): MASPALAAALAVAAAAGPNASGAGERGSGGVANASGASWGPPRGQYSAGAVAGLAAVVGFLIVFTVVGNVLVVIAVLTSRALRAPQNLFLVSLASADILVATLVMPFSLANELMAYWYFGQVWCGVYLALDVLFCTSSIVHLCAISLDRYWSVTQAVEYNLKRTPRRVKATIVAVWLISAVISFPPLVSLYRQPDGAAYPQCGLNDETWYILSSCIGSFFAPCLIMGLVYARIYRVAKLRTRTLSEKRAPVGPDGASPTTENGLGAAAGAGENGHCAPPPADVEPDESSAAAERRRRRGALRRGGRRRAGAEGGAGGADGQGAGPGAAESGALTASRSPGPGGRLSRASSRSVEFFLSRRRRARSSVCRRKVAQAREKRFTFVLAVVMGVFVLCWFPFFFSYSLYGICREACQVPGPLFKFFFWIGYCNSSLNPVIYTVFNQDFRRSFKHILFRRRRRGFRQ
The target of the next test is M4 (Homo sapiens, UniProt P08173). The test is described as follows: Radioligand binding.
Another test addresses M3 (Homo sapiens, UniProt P20309). Description: Radioligand binding.
For another test, the target named is H1 (Homo sapiens, UniProt P35367). The test is described as follows: Radioligand binding.
H1, sequence (P35367 whole entry): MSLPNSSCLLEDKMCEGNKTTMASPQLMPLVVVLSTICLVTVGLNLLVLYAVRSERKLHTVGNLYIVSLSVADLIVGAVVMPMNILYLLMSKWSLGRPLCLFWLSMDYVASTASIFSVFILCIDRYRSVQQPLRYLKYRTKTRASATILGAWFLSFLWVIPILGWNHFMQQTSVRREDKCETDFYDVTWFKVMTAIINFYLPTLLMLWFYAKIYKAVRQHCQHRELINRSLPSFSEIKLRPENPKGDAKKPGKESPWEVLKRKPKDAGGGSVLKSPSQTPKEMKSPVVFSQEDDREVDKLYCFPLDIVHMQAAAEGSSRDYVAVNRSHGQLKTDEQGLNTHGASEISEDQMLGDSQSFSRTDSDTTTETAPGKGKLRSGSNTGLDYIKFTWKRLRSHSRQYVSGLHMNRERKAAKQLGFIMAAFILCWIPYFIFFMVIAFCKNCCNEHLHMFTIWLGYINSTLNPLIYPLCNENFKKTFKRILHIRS
The target of test [1] is [3H]DOB-labeled 5-HT2A receptors. The note with it: [3H]DOB-labeled 5-HT2A receptors (agonist high-affinity state) ref Egan et al. 2000; cited from earlier work.
For another test, the target named is M1 (Homo sapiens, UniProt P11229). Description: Radioligand binding.
The next test relates to Male Sprague–Dawley rats. The test is described as follows: Behavioral Pattern Monitor. The test is classed as in vivo, rat. The procedure, abridged:
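Male Sprague–Dawley rats (250–275 g at arrival), pair-housed under a reverse 12-h light–dark cycle, were handled the day before testing and were naïve to the BPM. Pargyline (0 or 10 mg/kg) was given 20 min before the test compound; all dosing was s.c. at 1 ml/kg, n=7–8. Ten min after dosing, rats were placed in the BPM and monitored for 60 min in darkness. Crossings between eight sectors were counted in 10-min bins, and spatial d was derived from X–Y paths.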

A further test concerns the target D1 (Homo sapiens, UniProt P21728). The test is described as follows: Radioligand binding.
Another test deals with DAT (Homo sapiens, UniProt Q01959). The test is described as follows: Radioligand binding.
The target of another test is H3 (Homo sapiens, UniProt Q9Y5N1). The test is described as follows: Radioligand binding.
In another test the target is NET (Homo sapiens, UniProt P23975). Description: Radioligand binding.
For a further test, the target named is D3 (Rattus norvegicus, UniProt P19020). Description: Radioligand binding.
The next test addresses β3 (Homo sapiens, UniProt P13945). The test is described as follows: Radioligand binding.
The next test addresses α2A (Homo sapiens, UniProt P08913). The test is described as follows: Radioligand binding.
The target of a further test is D2 (Homo sapiens, UniProt P14416). The test is described as follows: Radioligand binding.
The target in the next test is EP4 (Homo sapiens, UniProt P35408). The test is described as follows: Radioligand binding.
Another test has as its target DOR (Homo sapiens, UniProt P41143). Description: Radioligand binding.
The target in the next test is α1A (Homo sapiens, UniProt P35348). Description: Radioligand binding.
α1A, sequence (P35348 whole entry): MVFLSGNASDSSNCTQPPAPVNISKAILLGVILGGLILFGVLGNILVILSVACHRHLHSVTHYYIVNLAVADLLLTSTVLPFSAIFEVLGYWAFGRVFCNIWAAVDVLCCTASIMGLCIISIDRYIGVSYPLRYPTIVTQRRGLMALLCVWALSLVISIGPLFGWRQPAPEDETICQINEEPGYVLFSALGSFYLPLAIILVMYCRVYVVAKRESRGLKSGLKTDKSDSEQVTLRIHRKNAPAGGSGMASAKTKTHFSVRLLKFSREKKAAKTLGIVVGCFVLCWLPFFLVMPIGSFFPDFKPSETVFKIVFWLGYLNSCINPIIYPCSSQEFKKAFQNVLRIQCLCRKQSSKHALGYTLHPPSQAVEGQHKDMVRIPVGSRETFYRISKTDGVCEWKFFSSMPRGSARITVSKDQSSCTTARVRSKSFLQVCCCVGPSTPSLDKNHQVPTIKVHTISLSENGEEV
Another test deals with MOR (Homo sapiens, UniProt P35372). Description: Radioligand binding.
The next test has as its target Sigma-2 (Rattus norvegicus, UniProt Q5U3Y7). The test is described as follows: Radioligand binding.
Another test has as its target EP3 (Homo sapiens, UniProt P43115). Description: Radioligand binding.
For a further test, the target named is H2 (Homo sapiens, UniProt P25021). Description: Radioligand binding.
H2, sequence (P25021 whole entry): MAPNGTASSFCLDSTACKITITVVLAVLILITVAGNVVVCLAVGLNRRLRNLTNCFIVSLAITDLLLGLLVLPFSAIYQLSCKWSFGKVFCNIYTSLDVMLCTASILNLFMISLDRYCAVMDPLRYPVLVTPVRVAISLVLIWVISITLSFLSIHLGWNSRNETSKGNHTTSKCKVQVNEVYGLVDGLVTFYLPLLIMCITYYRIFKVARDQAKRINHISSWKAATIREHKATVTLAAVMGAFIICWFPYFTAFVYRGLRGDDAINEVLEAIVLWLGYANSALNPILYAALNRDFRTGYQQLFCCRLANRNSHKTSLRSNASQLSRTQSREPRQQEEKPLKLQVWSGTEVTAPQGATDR
In a further test the target is D4 (Homo sapiens, UniProt P21917). The test is described as follows: Radioligand binding.
D4, sequence (P21917 whole entry): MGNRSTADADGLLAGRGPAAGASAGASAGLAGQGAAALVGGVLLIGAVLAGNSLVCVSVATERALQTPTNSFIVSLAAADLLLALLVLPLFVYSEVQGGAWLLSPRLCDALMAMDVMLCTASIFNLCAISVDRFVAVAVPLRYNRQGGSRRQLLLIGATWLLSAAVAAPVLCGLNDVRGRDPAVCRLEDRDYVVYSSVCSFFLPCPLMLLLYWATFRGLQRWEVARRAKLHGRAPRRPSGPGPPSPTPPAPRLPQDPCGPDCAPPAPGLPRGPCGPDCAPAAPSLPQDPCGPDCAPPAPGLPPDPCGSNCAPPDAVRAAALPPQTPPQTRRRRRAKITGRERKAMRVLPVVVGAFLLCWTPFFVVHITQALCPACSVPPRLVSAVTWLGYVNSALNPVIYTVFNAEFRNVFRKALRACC
For a further test, the target named is β2 (Homo sapiens, UniProt P07550). Description: Radioligand binding.
β2, sequence (P07550 whole entry): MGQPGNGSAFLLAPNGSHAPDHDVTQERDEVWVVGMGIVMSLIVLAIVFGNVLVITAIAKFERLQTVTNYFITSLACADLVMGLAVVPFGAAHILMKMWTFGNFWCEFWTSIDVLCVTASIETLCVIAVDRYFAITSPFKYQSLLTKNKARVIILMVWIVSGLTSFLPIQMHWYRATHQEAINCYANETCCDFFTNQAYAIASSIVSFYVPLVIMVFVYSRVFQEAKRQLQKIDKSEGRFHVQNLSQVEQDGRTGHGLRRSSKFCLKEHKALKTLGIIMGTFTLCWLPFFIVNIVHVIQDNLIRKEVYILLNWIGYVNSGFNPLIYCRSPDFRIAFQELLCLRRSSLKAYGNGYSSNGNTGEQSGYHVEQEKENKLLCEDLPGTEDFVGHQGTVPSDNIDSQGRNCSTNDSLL
The next test deals with α1B (Homo sapiens, UniProt P35368). Description: Radioligand binding.
α1B, sequence (P35368 whole entry): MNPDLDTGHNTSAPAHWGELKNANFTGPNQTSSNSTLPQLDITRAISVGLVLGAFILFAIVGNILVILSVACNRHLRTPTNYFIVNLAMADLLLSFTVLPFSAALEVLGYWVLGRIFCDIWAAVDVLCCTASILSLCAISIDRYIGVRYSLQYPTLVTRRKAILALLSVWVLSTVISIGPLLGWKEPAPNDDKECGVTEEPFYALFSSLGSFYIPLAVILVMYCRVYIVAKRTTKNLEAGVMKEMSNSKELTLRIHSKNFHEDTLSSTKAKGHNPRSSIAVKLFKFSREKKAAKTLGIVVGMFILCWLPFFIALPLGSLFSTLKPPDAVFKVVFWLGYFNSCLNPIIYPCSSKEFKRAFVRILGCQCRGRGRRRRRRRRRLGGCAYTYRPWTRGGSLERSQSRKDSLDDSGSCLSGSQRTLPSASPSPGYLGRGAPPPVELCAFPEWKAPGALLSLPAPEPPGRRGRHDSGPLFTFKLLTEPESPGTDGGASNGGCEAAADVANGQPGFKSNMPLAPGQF
For a further test, the target named is H4 (Homo sapiens, UniProt Q9H3N8). Description: Radioligand binding.
The subject of another test is 5-HT2A receptor. The following applies: higher affinity than 5-MeO-DMT ref Roth et al. 1997; Egan et al. 2000; cited from earlier work.
The subject of a further test is MAOA. The note with it: pargyline 10 mg/kg, s.c. ref Ortmann et al. 1984; cited from earlier work.
Another test has as its system MAOB. The following applies: pargyline 10 mg/kg, s.c. ref Ortmann et al. 1984; cited from earlier work.
[2] abbreviates: Experiment 1, drug × time interaction, post hoc per 30-min block.
Where [3] appears, read: read-out: Ki nM (±SEM), [3H]clonidine, cloned human receptor.
Where [4] appears, read: read-out: Ki nM (±SEM), [3H]prazocin, cloned human receptor.

Counter-ions that a name gives are not always drawn. Like-named read-outs stand apart in the source and are kept apart here.

α2A, sequence (P08913 whole entry): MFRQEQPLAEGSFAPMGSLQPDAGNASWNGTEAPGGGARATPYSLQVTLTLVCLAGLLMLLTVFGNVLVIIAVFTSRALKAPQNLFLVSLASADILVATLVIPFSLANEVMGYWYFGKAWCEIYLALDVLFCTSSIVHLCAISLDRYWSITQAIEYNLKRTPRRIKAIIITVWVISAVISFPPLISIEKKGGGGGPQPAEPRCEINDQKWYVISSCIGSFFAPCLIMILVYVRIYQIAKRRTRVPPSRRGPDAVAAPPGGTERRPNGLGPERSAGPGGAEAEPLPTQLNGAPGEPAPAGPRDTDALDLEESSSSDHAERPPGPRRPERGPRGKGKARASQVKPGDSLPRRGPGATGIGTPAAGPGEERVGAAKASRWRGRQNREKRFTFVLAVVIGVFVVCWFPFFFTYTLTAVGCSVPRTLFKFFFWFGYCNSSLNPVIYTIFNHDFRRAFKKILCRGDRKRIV
Sigma-2, sequence (Q5U3Y7 whole entry): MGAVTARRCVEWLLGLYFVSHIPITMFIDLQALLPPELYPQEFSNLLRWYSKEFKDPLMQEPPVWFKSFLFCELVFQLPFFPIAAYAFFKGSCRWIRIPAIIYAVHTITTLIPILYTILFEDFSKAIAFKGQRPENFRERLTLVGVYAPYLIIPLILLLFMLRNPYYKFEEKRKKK

Consider `COc1ccc2[nH]cc(CCN(C)C)c2c1.O=C(O)C(=O)O` [5-MeO-DMT, 5-Methoxy-N, N-dimethyltryptamine oxalate], for which the “Active parenteral dose in humans” value in the test on humans is 2 to 3 mg. The Ki on D5 was more than 10 µM; on β1, more than 10 µM; at SERT, 3600 nM; on sigma-1, more than 10 µM; on M5, more than 10 µM; at α1D, 439 nM. The Ki is more than 10 µM at M2; more than 10 µM at KOR; 206 nM on α2C; more than 10 µM on M4; more than 10 µM at M3; 7580 nM at H1. Further, the inhibitory constant (Ki) in test [1] was 0.09 µM; at M1, more than 10 µM; at D1 it was more than 10 µM; on DAT it was more than 10 µM; at H3, more than 10 µM; at NET, more than 10 µM. For the same molecule, the Ki was more than 10000 nM on D3; more than 10 µM at β3; 938 nM at α2A; more than 10 µM on D2; more than 10 µM at EP4; more than 10 µM on DOR. The inhibition constant (Ki) at α1A was 4370 nM; on MOR, more than 10 µM; on Sigma-2, 3690 nM; at EP3, more than 10 µM; on H2, more than 10000 nM; on D4, more than 10 µM. In addition, the Ki on β2 is 2680 nM; at α1B it was 2190 nM; on H4, more than 10 µM. Also, the “Effect on crossings (locomotor activity)” value with Male Sprague–Dawley rats (Experiment 1, 0.1 mg/kg s.c. after pargyline 10 mg/kg) is on record as “reduced crossings during the first half-hour, but did not increase activity during the second half-hour”; in the test on Male Sprague–Dawley rats (Experiment 1, 0.1 and 1.0 mg/kg s.c., vehicle-pretreated rats), “reduced crossings”; with Male Sprague–Dawley rats (Experiment 3, 0.3 to 3.0 mg/kg s.c. alone, first 10 min of testing (p<0.01)), “significantly reduced crossings”. Also, the “Effect on spatial d” value with Male Sprague–Dawley rats (Experiment 1, 1.0 mg/kg s.c. after pargyline 10 mg/kg, second half-hour of session (p<0.01)) is reported as “significantly reduced spatial d”; in the test with Male Sprague–Dawley rats (Experiment 1, 0.01 and 0.1 mg/kg s.c. after pargyline 10 mg/kg), “no effect on spatial d”; with Male Sprague–Dawley rats (setting [2]), “post hoc analysis failed to confirm this for any specific 30-min block”; in the test with Male Sprague–Dawley rats (Experiment 3, 0.3 to 3.0 mg/kg s.c. alone, first or second half-hour, post hoc) it was “failed to alter spatial d significantly”. For the same molecule, the “Biphasic effects on locomotor activity” value with Male Sprague–Dawley rats (Experiment 3, alone, up to 3 mg/kg s.c.) is given as “did not induce biphasic effects on locomotor activity”.

As for `CN(C)CCc1c[nH]c2ccc(O)cc12` [bufotenine, 5-hydroxy-DMT], in the test on 5-HT2A receptor, the “Affinity for the 5-HT2A receptor relative to 5-MeO-DMT” value is given as 10 fold.

As for `C#CCN(C)Cc1ccccc1` [pargyline, pargyline hydrochloride], the MAOA inhibition in the test on MAOA is listed as 78%. For the same molecule, in the test with Male Sprague–Dawley rats (setting [2]), the “Effect on spatial d” value is given as “post hoc analysis failed to confirm this for any specific 30-min block”. For the same molecule, in the test on MAOB, the MAOB inhibition is given as 92%.

For `COc1ccc2[nH]cc(CCN(C)C)c2c1` [α,α,β,β-tetradeutero-5-MeO-DMT, α,α,β,β-Tetradeutero-5-methoxy-N,N-dimethyltryptamine (2:1) fumarate], the inhibition constant (Ki) was 2760 nM on SERT (read-out: Ki nM (±SEM), [3H]citalopram, cloned human transporter); 202 nM at α1D (read-out: Ki nM (±SEM), [125I]HEAT, cloned human receptor); 274 nM at α2C (setting [3]); more than 10000 nM on H1 (read-out: Ki nM (±SEM), [3H]pyrilamine, cloned human receptor); 7090 nM at D3 (read-out: Ki nM (±SEM), [3H]N-methyl-spiperone, cloned rat receptor); 1870 nM at α2A (setting [3]). Further, the Ki is 1010 nM on α1A (setting [4]); 7170 nM at Sigma-2 (read-out: Ki nM (±SEM), [3H]DTG, rat); 7160 nM on H2 (read-out: Ki nM (±SEM), [3H]tiotidine, cloned human receptor); 4560 nM at β2 (read-out: Ki nM (±SEM), [3H]CGP12177, cloned human receptor); 841 nM on α1B (setting [4]).

Take `O=C(O)/C=C/C(=O)O.[2H]C([2H])(c1c[nH]c2ccc(OC)cc12)C([2H])([2H])N(C)C.[2H]C([2H])(c1c[nH]c2ccc(OC)cc12)C([2H])([2H])N(C)C` [α,α,β,β-tetradeutero-5-MeO-DMT, α,α,β,β-Tetradeutero-5-methoxy-N,N-dimethyltryptamine (2:1) fumarate]: the “Effect on spatial d” value in the test with Male Sprague–Dawley rats (Experiment 2, 3.0 mg/kg s.c., first 30 min of the session (p<0.01)) is reported as “significantly increased spatial d”; in the test on Male Sprague–Dawley rats (Experiment 2, 3.0 mg/kg s.c., second 30 min of the session (p<0.01)) it was “significantly reduced spatial d”. The “Effect on crossings (locomotor activity)” value with Male Sprague–Dawley rats (Experiment 2, 0.3, 1.0 and 3.0 mg/kg s.c., first 20 min of the session) is “significantly reduced crossings”. Further, the “Delayed increase in locomotor activity” value with Male Sprague–Dawley rats (Experiment 2, 0.3 and 1.0 mg/kg s.c.) was “Neither of the lower doses tested (0.3 and 1.0 mg/kg) induced a delayed increase in activity”.

As a reminder, the Ki is the equilibrium dissociation constant of an inhibitor or competing ligand from its target.

These data come from paper PMC3796951 (Psychopharmacology, 2012).
